The results in this text go back to ChEMBL document CHEMBL1129333, “Synthesis and biological activities of flavonoid derivatives as A3 adenosine receptor antagonists” (J Med Chem, 1996).

Where only a bound is given, the exact number is not on record here.

What is called Ki is a dissociation constant, usually derived from enzyme kinetics or from competition with a known ligand. By inhibition is commonly meant how much of the control response was suppressed.

In test [1] the target is T1, Adenosine receptor A3 (Homo sapiens, UniProt P0DMS8).
T1 sequence (P0DMS8 whole entry): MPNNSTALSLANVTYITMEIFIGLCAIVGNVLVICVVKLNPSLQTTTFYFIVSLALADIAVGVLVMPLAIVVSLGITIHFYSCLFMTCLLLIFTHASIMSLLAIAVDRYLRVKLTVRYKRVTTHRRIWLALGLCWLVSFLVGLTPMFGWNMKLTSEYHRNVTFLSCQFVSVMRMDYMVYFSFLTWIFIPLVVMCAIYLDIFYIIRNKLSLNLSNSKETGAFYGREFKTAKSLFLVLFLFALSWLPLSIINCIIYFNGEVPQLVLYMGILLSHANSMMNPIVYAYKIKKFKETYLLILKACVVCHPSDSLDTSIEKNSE
In words: Binding affinity against human adenosine A3 receptor in HEK293 cells using [125I]AB-MECA […] radioligand. The test is classed as cell-based.

Test [2] addresses T2, Adenosine receptor A1 (Rattus norvegicus) (UniProt P25099).
T2 sequence (whole entry): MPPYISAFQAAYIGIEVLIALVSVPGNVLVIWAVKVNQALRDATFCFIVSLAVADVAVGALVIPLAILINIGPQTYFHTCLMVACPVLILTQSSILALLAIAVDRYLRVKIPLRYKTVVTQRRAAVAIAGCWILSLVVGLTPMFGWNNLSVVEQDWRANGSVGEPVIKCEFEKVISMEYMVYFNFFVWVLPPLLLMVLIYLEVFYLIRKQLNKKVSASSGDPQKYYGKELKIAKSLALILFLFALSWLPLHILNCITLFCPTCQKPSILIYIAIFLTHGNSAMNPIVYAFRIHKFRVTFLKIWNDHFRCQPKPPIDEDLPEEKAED
In words: Percentage inhibition against Adenosine A1 receptor in rat brain membranes using [3H]-PIA. More on the design: concentration or dose not given beside the values. The test is classed as cell membranes. The conditions noted are these: concentration not given here.

The target of test [3] is T3, Adenosine A2 receptor (Rattus norvegicus) (UniProt P29276+P30543). In words: Percent displacement at 10e-4 M against Adenosine A2 receptor in rat striatal membranes using [3H]-CGS- 21680. The test is classed as cell membranes. The conditions noted are these: Striatum, Membrane. In outline:
(§1)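 Rat striatal membranes, prepared with adenosine deaminase (3 units/mL) including a 30 min, 30 °C preincubation, ADA also present during radioligand incubation; [3H]CGS 21680 displacement. Test compounds from DMSO stocks, final DMSO ≤1%, at least five concentrations spanning 3 orders of magnitude.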

Another test concerns the target Adenosine A2 receptor (Rattus norvegicus, UniProt P29276+P30543). Nature of the test: Binding affinity at Adenosine A2 receptor in rat striatal membranes by [3H]-CGS- 21680 displacement. The test is classed as cell membranes, Striatum, Membrane. In outline:
as §1

For test [4], the target named is T2, Adenosine receptor A1 (Rattus norvegicus). Nature of the test: Percent inhibition at 10e-4 M against Adenosine A1 receptor in rat brain membranes using [3H]-PIA. The test is classed as cell membranes.
Test [5] concerns the target T4, Adenosine receptor A3 (Rattus norvegicus) (UniProt P28647).
T4 sequence (whole entry): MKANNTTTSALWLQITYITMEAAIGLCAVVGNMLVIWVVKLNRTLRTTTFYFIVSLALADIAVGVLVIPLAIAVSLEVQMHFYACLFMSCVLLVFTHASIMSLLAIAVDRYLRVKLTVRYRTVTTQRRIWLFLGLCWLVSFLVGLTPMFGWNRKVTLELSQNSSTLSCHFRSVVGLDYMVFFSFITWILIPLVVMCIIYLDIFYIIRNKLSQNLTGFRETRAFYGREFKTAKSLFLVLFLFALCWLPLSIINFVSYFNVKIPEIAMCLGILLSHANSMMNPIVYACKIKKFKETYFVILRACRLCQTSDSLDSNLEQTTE
In words: (§2) Binding affinity for [125I]AB-MECA against rat Adenosine A3 receptor. The conditions noted are these: concentration not given here.

Test [6] has as its target Adenylate cyclase type 2 (Rattus norvegicus) (UniProt P26769). Nature of the test: Percent inhibition against adenylyl cyclase was measured using IB-MECA […] at 10E-6. In kind it is functional. The conditions noted are these: concentration not given here. In outline:
(§3)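 Membranes from CHO cells stably expressing rat A3 receptor (grown in F-12, 10% FBS, 37 °C, 5% CO2); [α-32P]ATP added with 1 μM forskolin and papaverine as phosphodiesterase inhibitor.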

The target is the same in test [7]. Nature of the test: Percent inhibition against adenylyl cyclase was measured using IB-MECA […] at 10E-7. The test is classed as functional. As to conditions: concentration not given here. In a few lines:
as §3

The subject of test [8] is Adenosine A1 receptor (Rattus norvegicus) / A3 receptor (Homo sapiens). In words: Ratio of binding affinities between rA1 and human A3.
For another test, the target named is T5, Adenosine receptor A1 (Rattus norvegicus, UniProt P25099).
T5 sequence (P25099 whole entry): T2 sequence (whole entry)
In words: Binding affinity at Adenosine A1 receptor in rat brain membranes by [3H]PIA displacement. In kind it is cell membranes.

Test [9] concerns the target T2, Adenosine receptor A1 (Rattus norvegicus). In words: Percent displacement against Adenosine A1 receptor in rat brain membranes using [3H]PIA at 10e-4 M. The test is classed as cell membranes.
Test [10] concerns the target T6, Adenosine receptor A3 (Homo sapiens) (UniProt P0DMS8).
T6 sequence (whole entry): T1 sequence (P0DMS8 whole entry)
In words: Binding affinity against human Adenosine A3 receptor in HEK293 cells using [125I]AB-MECA […]. The test is classed as cell-based. In a few lines: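 Membranes of HEK-293 cells stably expressing human A3 receptor (0.3 mg protein/mL) in 50 mM Tris, 10 mM Mg2+, 1 mM EDTA, pH 8.0, with 0.3 nM [125I]AB-MECA final. Duplicate 1 h incubations at 25 °C, filtration over GF/B, gamma counting; nonspecific binding with 100 μM (R)-PIA; DMSO ≤1%.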

Test [11] has as its target T7, Adenosine receptor A3 (Rattus norvegicus, UniProt P28647).
T7 sequence (P28647 whole entry): T4 sequence (whole entry)
The test is described as §2.

Test [12] deals with T3, Adenosine A2 receptor (Rattus norvegicus). Nature of the test: Percentage inhibition against Adenosine A2 receptor in rat striatal membranes using [3H]-CGS- 21680. The test is classed as cell membranes. The conditions noted are these: Striatum, Membrane, concentration not given here. In a few lines: as §1
Test [13] has the same target. Nature of the test: Percent inhibition against Adenosine A2 receptor in rat striatal membranes using [3H]-CGS- 21680. As to conditions: Striatum, Membrane, concentration not given here. In kind it is cell membranes. In outline:
as §1

Sequence of Adenylate cyclase type 2 (Rattus norvegicus) (P26769 whole entry): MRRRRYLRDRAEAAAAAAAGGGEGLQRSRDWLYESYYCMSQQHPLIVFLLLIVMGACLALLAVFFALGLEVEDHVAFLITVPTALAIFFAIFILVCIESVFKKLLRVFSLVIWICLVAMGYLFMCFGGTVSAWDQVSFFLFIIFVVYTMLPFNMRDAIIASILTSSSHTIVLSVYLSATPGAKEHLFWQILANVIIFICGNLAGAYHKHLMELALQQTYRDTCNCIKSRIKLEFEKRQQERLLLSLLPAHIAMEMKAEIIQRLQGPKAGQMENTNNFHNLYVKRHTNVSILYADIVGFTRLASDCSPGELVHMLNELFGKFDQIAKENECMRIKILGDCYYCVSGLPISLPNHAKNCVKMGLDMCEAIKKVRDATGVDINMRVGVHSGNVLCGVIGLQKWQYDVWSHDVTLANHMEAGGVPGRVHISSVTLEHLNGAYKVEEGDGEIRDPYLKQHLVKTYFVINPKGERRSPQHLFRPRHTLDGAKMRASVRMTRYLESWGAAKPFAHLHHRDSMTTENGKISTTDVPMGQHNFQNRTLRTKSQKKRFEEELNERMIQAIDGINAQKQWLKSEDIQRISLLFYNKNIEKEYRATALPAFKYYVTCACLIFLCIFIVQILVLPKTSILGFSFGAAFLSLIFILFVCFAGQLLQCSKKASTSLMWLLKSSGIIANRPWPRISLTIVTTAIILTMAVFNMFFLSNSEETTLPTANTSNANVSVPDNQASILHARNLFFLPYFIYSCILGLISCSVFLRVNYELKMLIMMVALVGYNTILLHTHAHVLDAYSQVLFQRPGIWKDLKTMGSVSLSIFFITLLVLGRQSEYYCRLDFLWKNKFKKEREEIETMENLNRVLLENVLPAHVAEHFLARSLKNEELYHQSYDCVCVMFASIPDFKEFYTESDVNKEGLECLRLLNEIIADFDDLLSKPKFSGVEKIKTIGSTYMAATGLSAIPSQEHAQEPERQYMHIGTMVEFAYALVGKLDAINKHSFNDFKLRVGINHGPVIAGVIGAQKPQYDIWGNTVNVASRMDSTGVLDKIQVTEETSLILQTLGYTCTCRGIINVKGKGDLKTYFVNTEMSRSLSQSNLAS

`Cc1cc(C)c(-c2oc3ccc(Cl)cc3c(=O)c2Cl)c(C)c1` had a Ki at Adenosine receptor A3 [1] of 5.24 µM. The compound further yielded an inhibition in test [2] of 37%. The Displacement in [3] is less than 10%.

`O=c1cc(-c2ccccc2)oc2ccccc12` [FLAVONE]: at Adenosine A2 receptor, the Ki turned out to be 3.45 µM.

`O=C1CC(c2ccccc2O)Oc2ccccc21` (stereo unspecified) [2'-HYDROXY-FLAVANONE] came in with a Ki at Adenosine A2 receptor of 17.6 µM.

`COc1ccc2c(c1)C(=O)[C@H](O)[C@@H](/C=C/c1ccccc1)O2` (relative stereo): the Displacement in test [4] and in test [3] was less than 10% throughout. For the same compound, the inhibition in test [5] turned out to be 43%; in test [6], 39.2%; in [7], 25.9%. In [8], the Ratio was greater than 8.

For `CCOc1ccc(-c2oc3cc(OCC)cc(OCC)c3c(=O)c2OCC)c(OCC)c1`, on Adenosine A2 receptor, the inhibition constant Ki is 26.8 µM.

`O=c1cc(-c2ccccc2)oc2ccc(Cl)cc12` returned an inhibition in [2] of 28%. The compound also returned a Displacement in test [3] of less than 10%.

Regarding `COc1cc2oc(-c3ccc(O)cc3O)c(CC=C(C)C)c(=O)c2c(O)c1/C=C/C(C)C` [ARTOCARPIN], the figures for the Ki on Adenosine receptor A1 and on Adenosine receptor A3 [1] were 9.09 µM and 4.59 µM, respectively. Further, the Displacement in [3] was less than 10%.

In the case of `COc1cc(O)c2c(c1)OC(c1ccc(O)cc1)CC2=O` (stereo unspecified), at Adenosine A2 receptor, the inhibition constant (Ki) is 35.6 µM.

`O=c1c(O)c(-c2ccc(O)cc2O)oc2cc(O)cc(O)c12` [MORIN] returned an inhibitory constant (Ki) on Adenosine A2 receptor of 17.3 µM.

The compound `CCOc1cc(O)c2c(=O)c(OCC)c(-c3ccccc3)oc2c1` returned an inhibition constant (Ki) on Adenosine A2 receptor of 63.8 µM.

On Adenosine receptor A3 [1], `OCCN(CCO)C1=NC(N2CCCCC2)c2nc(N(CCO)CCO)nc(N3CCCCC3)c2N1` (stereo unspecified) had a Ki of 19 µM.

On Adenosine A2 receptor, `COc1c2ccoc2cc2oc(C)cc(=O)c12` [VISNAGIN] yielded an inhibition constant Ki of 42.4 µM. The compound further yielded an inhibition in test [2] of 36%.

Turning to `CCOc1ccc(-c2oc3cc(OCC)cc(O)c3c(=O)c2OCC)c(OCC)c1`, the Displacement in test [9] and in test [3] was less than 10% each time. Also, the Ratio in test [8] is greater than 40.

On to `COc1c2ccoc2cc2oc(/C=C/C=C/c3ccccc3)cc(=O)c12`, for which the Displacement in test [9], in test [10] and in test [3] was less than 10% in each case.

Consider `OC12CCCCC1=Nc1ccccc12` (stereo unspecified), for which affinity on Adenosine receptor A3 [1] was put at a Ki of 22 µM.

With `COc1ccc(-c2oc3cc(OC)cc(OC)c3c(=O)c2OC)c(OC)c1`, the Ki at Adenosine A2 receptor was 46.7 µM.

Regarding `O=c1c(Cl)c(-c2ccccc2)oc2ccccc12`, the results for the inhibitory constant (Ki) at Adenosine receptor A1, at Adenosine receptor A3 [1] and at Adenosine A2 receptor were 2.48 µM, 11.5 µM and 25.1 µM, respectively.

Take `COc1cc(OC)c2c(=O)c(OC)c(-c3ccccc3)oc2c1`: the inhibition constant Ki on Adenosine A2 receptor amounted to 6.45 µM.

In turn, `O=S(=O)(c1cccc2cnccc12)N1CCNCC1` had an inhibition constant Ki at Adenosine receptor A3 [1] of 25 µM.

On to `CCCOc1cc(OCCC)c2c(=O)c(OCCC)c(-c3ccccc3)oc2c1`, for which the Ratio in [8] amounted to 3.5.

`CSc1sc(C(=O)NN)c2c1C=CCC2` came in with a Ki at Adenosine receptor A3 [1] of 13 µM.

Regarding `CCOc1c2ccoc2cc2oc(/C=C/c3ccccc3)cc(=O)c12`, the figures for the Ki on Adenosine receptor A3 [11] and on Adenosine A2 receptor were 12.3 µM and 33.8 µM, respectively. Moreover, the figures for the inhibition in test [6] and in test [7] were 40.9% and 21.2%, respectively.

`COc1c2ccoc2cc2oc(/C=N/c3ccccc3)cc(=O)c12`: the Displacement in [9] and in test [3] was less than 10% in each case. On Adenosine receptor A3 [1], this compound showed a Ki of 9.18 µM. In [8], the Ratio is greater than 20.

Compound `O=c1c(O)c(-c2ccccc2)oc2cc(O)cc(O)c12` [GALANGIN] came in with an inhibition constant (Ki) at Adenosine A2 receptor of 0.966 µM.

For the compound `O=C1c2ccccc2OC(c2ccccc2O)C1O` (stereo unspecified), the affinity at Adenosine receptor A1, expressed as Ki, was 91.9 µM. The same compound returned an inhibition in [10] (concentration not given here) of 27%. In test [3], this compound displayed a Displacement of less than 10%. In addition, the Ratio in [8] was less than 1.

Consider `COc1cc(OC)c(-c2oc3ccccc3c(=O)c2O)c(OC)c1`, for which, in [3], the Displacement is less than 10%. The Ratio in test [8] was 0.15.

As for `O=C1CC(c2ccc(O)cc2)Oc2ccccc21` (stereo unspecified) [4'-HYDROXY-FLAVANONE], the results for the Ki at Adenosine receptor A1 and on Adenosine receptor A3 [1] were 11.5 µM and 42.8 µM, respectively. In [12], this compound gave an inhibition of 35%.

On Adenosine receptor A3 [1], `O=c1ccnc2ccccn12` displayed a Ki of 48 µM.

For `C=C1C(C)C2C(Cc3ccccc3)NC(=O)C23C(OC(C)=O)/C=C\C(C)(O)CC(C)C/C=C/C3C1O` (stereo unspecified), the affinity on Adenosine receptor A3 [1] corresponds to a Ki of 23 µM.

The compound `Nc1nc2ncc(NCc3ccc(C(=O)NC(CCC(=O)O)C(=O)O)cc3)nc2c(=O)[nH]1` (stereo unspecified) returned a Ki on Adenosine receptor A3 [1] of 28 µM.

`CCOc1c2ccoc2cc2oc(/C=C/C=C/c3ccccc3)cc(=O)c12` had a Displacement in test [9] of less than 10%. For the same compound, the inhibition constant (Ki) was determined as 45.5 µM on Adenosine receptor A3 [1] and 167 µM at Adenosine A2 receptor. For the same compound, in test [8], the Ratio was greater than 4.

Take `COc1c2ccoc2cc2oc(C=O)cc(=O)c12`: the Displacement in test [9] is less than 10%. In test [13], this compound yielded an inhibition of 25%. Moreover, in test [8], the Ratio is greater than 2.

For `COc1c2ccoc2cc2oc(/C=C/c3ccccc3)cc(=O)c12`, the Ki on Adenosine A2 receptor is 11.5 µM. For the same compound, the Ratio in test [8] was 0.37.

Consider `CCOc1cc(OCC)c2c(=O)c(OCC)c(-c3ccccc3)oc2c1`, for which the inhibition constant (Ki) at Adenosine receptor A3 [11] was 18.2 µM; on Adenosine A2 receptor, 3.31 µM. Further, the inhibition turned out to be 19.1% in [6] and 2.2% in test [7].

Regarding `O=c1c(Cl)c(-c2ccccc2)oc2ccc(Cl)cc12`, the results for the Ki at Adenosine receptor A3 [1] and on Adenosine A2 receptor were 0.741 µM and 54.5 µM, respectively. This compound yielded an inhibition in [2] of 15%. In addition, the Ratio in test [8] was greater than 100.
